According to ChEMBL document CHEMBL1124740, “Design, synthesis, and 5-lipoxygenase-inhibiting properties of 1-thio-substituted butadienes” (J Med Chem, 1990):

Columns and labels:
[1] = In vitro methemoglobin Induction at 10e-4 M in lysed human red blood cells; format: functional
Summary of the method: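 Human red blood cells were lysed, and conversion of their hemoglobin to methemoglobin was followed spectrophotometrically in vitro.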

[2] = tested on: Mus musculus; assay: Inhibition of 5-lipoxygenase in vivo by the measurement of LTC4 release after intraperitoneal 15 min pretreatment (45 min challenge) of mice with a dose of 20 mg/kg; format: functional; conditions: ip
[3] = organism: Mus musculus; assay: In vitro inhibition of zymosan-stimulated release of Leukotriene C4 from intact mouse peritoneal macrophages following 60-min pretreatment/[…]; format: functional
Summary of the method: (§1)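 Mouse peritoneal macrophages collected by lavage, isolated by adherence and kept in Dulbecco's modified Eagle medium. Cells were pretreated with compound for 60 min, then challenged with opsonized zymosan. LTC4 in cell-free supernatant was measured by radioimmunoassay 3 h after challenge.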

[4] = target: T1, Polyunsaturated fatty acid 5-lipoxygenase (Rattus norvegicus, UniProt P12527); assay: Inhibition of 5-lipoxygenase in rat RBL-1 cells; format: cell-based
T1 sequence (P12527 whole entry): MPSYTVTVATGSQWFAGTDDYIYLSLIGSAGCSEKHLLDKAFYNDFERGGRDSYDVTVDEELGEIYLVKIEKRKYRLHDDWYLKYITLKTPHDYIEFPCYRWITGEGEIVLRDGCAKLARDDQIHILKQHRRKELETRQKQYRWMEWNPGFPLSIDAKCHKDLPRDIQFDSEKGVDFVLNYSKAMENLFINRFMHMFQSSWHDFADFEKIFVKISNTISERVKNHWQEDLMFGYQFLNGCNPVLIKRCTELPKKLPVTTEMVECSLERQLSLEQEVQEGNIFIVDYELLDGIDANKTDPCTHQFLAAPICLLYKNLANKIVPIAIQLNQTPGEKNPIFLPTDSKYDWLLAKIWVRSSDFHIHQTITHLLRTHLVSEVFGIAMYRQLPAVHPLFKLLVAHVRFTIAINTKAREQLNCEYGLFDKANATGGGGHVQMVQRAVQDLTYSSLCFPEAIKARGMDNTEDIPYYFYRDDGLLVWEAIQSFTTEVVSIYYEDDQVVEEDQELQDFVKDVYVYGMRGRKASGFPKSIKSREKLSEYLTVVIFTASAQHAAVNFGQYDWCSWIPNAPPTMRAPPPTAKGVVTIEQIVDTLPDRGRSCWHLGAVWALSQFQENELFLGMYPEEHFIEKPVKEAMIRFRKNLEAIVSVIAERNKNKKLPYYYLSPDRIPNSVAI
Summary of the method: (§2)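 It was preincubated 5 min at 25 °C with compound or vehicle (2% DMSO) in 0.5 mL of 50 mM KH2PO4, 50 µM ATP, pH 7.0, then substrate was added. Inhibition was taken as the ratio of substrate remaining without versus with inhibitor. IC50 was obtained by linear regression of % inhibition against log concentration.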

[5] = Inhibition of 15-HETE mammalian lipoxygenase at a concentration 20 uM; format: functional
Summary of the method: (§3)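 Enzyme source was a 100000g supernatant from human polymorphonuclear cells isolated to 95% purity. It was preincubated with or without compound for 10 min at 20 °C in phosphate-buffered saline (pH 8.3) with 0.5 mM MgCl2. The reaction was started with 120 μM arachidonic acid and stopped with citric acid after 5 min. Products were detected by UV at 272 and 232 nm, with PGB2 as internal standard.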

[6] = Inhibition of LTB4 mammalian lipoxygenase at a concentration 20 uM; format: functional; summary of the method: as §3
[7] = Inhibition of 5-HETE mammalian lipoxygenase at a concentration 20 uM; format: functional; summary of the method: as §3
[8] = Inhibition of 12-HETE mammalian lipoxygenase at a concentration 20 uM; format: functional; summary of the method: as §3
[9] = target: T2, Polyunsaturated fatty acid 5-lipoxygenase (Rattus norvegicus) (UniProt P12527); assay: Inhibitory activity against 5-lipoxygenase in RBL-1 cells at 40 uM concentration; format: cell-based
T2 sequence (whole entry): T1 sequence (P12527 whole entry)
Summary of the method: as §2, with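 “Enzyme source was a 100000g supernatant of RBL-1 cells (2.5 × 10^6 cell equivalents). It” for “It”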

[10] = target: T2, Polyunsaturated fatty acid 5-lipoxygenase (Rattus norvegicus); assay: Inhibitory activity against 5-lipoxygenase in RBL-1 cells at a concentration 40 uM.; format: cell-based
Summary of the method: as §2, with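 “Enzyme source was a 100000g supernatant of RBL-1 cells (2.5 × 10^6 cell equivalents). It” for “It”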

[11] = target: T2, Polyunsaturated fatty acid 5-lipoxygenase (Rattus norvegicus); assay: Inhibitory activity against 5-lipoxygenase in RBL-1 cells at a concentration 40 uM; format: cell-based
Summary of the method: as §2, with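 “Enzyme source was a 100000g supernatant of RBL-1 cells (2.5 × 10^6 cell equivalents). It” for “It”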

[12] = Potentiation of 15-HETE mammalian lipoxygenase at a concentration 20 uM; format: functional; summary of the method: as §3
[13] = organism: Mus musculus; assay: In vitro inhibition of zymosan stimulated release of Leukotriene C4 from intact mouse peritoneal macrophages; format: functional; summary of the method: as §1

CCCCCCCCCCC/C=C\C=C\SCCCC(=O)OC
Induction [1]: <3% | inhibition in vivo at 20 mg/kg [2]: 10% | IC50 [3]: > 60 µM | IC50 [4]: 22 µM

COc1ccc2c(c1)c(CC(=O)O)c(C)n2C(=O)c1ccc(Cl)cc1 [INDOMETHACIN]
IC50 [4]: > 20 µM

CC1=NN(CCOc2ccc3ccccc3c2)C(=O)C1 [NAFAZATROM]
Induction [1]: <3% | inhibition [5]: 30% | inhibition [6]: 65% | inhibition [7]: 68% | inhibition [8]: 58%

CC#CC/C=C\C=C\SCCCC(=O)OC
inhibition [9]: 32%

CCCCCCCCC#CC/C=C\C=C\Sc1ccccc1C(=O)OC
inhibition [10]: 45%

NC1=NN(c2cccc(C(F)(F)F)c2)CC1 [BW-755C]
Induction [1]: 17%

CCCCCCCCC#CC/C=C\C=C\Sc1ccc(C(=O)OC)cc1
inhibition [10]: 21%

CCCCCCCC/C=C\C/C=C\C=C\SCCC(=O)OC
inhibition [11]: 47%

CCCCCCCC/C=C\C/C=C\C=C\SCCCC(=O)O
IC50 [4]: 7.2 µM

CCCCCCCC/C=C\C/C=C\C=C\SCCCC(=O)OC
Potentiation [12]: 20% | Induction [1]: <3% | inhibition in vivo at 20 mg/kg [2]: 80% | inhibition [6]: 60% | IC50 [4]: 6.2 µM | inhibition [7]: 58% | inhibition [8]: 0% | IC50 [13]: 22 µM
